# Screens: PubChem BioAssay, several laboratories
# TNF death inh: blocks TNF-alpha induced death of Jurkat FADD-/- cells | Jurkat FADD-/- TNF necroptosis rescue, ATP luminescence, 24 h; 0 = TNF only, 100 = no-TNF cells | activation (protection from cell death), % at 10 µM | 0.068% of 220,000 active;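 active = activation, meaning protection from cell death, of at least 50% relative to plate controls; inactive = activation below 50%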;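 note: necroptosis triggered by 40 ng/mL TNF-alpha added together with compound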
# Runt-SMMHC FRET: Runt domain-CBFb-SMMHC interaction inhibition | AID 1434 | inhibition, % at 20 µM | Q01196+Q13951 | Cerulean-Runt/Venus-CBFb-SMMHC FRET ratio 530/480, 1 h | 0.74% of 220,000 active;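 active = mean inhibition across duplicate retests at 20 µM reaching about 50%, limit read from the data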;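 note: 0% = DMSO wells and 100% = wells with excess untagged CBFb-SMMHC; inhibitors lower the FRET ratio by blocking Runt binding to CBFb-SMMHC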
# RanGTP-Impb inh: inhibitors of RanGTP-importin-beta interaction, primary screen, biochemical, FRET, CFP-Ran, YFP-importin-beta, homogeneous | cell-free CFP-Ran/YFP-importin-beta FRET ratio | inhibition, % (concentration not given with the values) | 1.1% of 300,000 active | AID 2216;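 active = more than half of the replicate wells show a fall in the fluorescence ratio signal beyond about 16%, limit read from the data, passing the limit was not always enough; inconclusive = exactly half of the replicate wells pass the set limit; inactive = fewer than half of replicates pass the limit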;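 note: 0% = DMSO wells and 100% = Ran loaded with GDP instead of GTP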
# L929 necroptosis: L929 zVAD cell death inhibition. viability rescue, % at 10 µM. 0.38% of 220,000 active. L929 zVAD necroptosis rescue, ATP luminescence, 24 h; with zVAD 60 µM. AID 1377;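 active = activation, scaled between plate controls, above about 75%, limit read from the data; inactive = activation under that limit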;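 note: 0% = zVAD with DMSO and 100% = DMSO alone without zVAD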
# Runt-CBFb FRET: Runt domain-CBFb interaction inhibition; Q01196+Q13951; Cerulean-Runt/Venus-CBFb FRET ratio 530/480, 1 h; inhibition, % at 20 µM; 0.46% of 220,000 active; AID 1496;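 active = inhibition over about 50% at 20 µM in the single-dose screen, limit read from the data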;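 note: 0% = DMSO wells and 100% = excess unlabeled CBFb competitor control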
#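 test system = Cerulean-Runt domain fusion protein, energy donor | probe or stimulus = Venus-CBFb binding partner, 100 nM | incubation = two 1 h room-temperature incubations shielded from light | detection = fluorescence energy transfer, 422 nm excitation, 530/480 nm emission | measure = loss of energy transfer signal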
# Hck Nef HTS: inhibitors of human Hck kinase activated by Nef. 0.68% of 220,000 active. inhibition, % at 20 µM. AID 463187. P08631. Recombinant Hck-YEEI plus Nef, Z-Lyte FRET kinase assay;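 active = Hck-Nef kinase inhibition above about 50%, limit read from the data; inactive = inhibition below that limit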;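 note: 0% = DMSO with Hck plus Nef and 100% = Hck alone without Nef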
# Target sequence (P08631 whole entry, looked up): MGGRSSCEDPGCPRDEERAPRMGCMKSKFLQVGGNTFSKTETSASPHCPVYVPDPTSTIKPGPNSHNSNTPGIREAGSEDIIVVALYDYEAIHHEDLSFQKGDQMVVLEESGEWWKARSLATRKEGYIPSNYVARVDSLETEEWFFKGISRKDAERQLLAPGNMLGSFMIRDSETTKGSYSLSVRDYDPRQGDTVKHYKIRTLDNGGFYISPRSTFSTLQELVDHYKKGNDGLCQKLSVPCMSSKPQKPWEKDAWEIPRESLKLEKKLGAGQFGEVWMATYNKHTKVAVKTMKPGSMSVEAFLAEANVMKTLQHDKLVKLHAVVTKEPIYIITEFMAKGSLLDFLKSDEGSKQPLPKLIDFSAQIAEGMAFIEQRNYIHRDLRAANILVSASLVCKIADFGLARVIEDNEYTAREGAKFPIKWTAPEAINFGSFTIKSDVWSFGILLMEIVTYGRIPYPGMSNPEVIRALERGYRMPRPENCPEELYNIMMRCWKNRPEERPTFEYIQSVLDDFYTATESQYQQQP
# Runt-CBFb TRFRET: inhibitors of human RUNX1 Runt domain binding to CBFb. shares compounds with Runt-CBFb FRET. TR-FRET RUNX1 Runt domain-CBFb binding. inhibition, % at 20 µM. 20% of 480 active. AID 1502; in the data active = inhibition above about 40%
# * marks the source's active call; other numbers are inactive results; ? = inconclusive; / = no result shown. Most compounds without a hit are left out; they make up all but 2.1% or so of the library.
SMILES,TNF death inh,Runt-SMMHC FRET,RanGTP-Impb inh,L929 necroptosis,Runt-CBFb FRET,Hck Nef HTS,Runt-CBFb TRFRET
O=c1oc2c(-c3ccc([N+](=O)[O-])cc3)cc(O)cc2s1,-6,4,7,1,56*,7,-8
CC(=O)N(\C=C/C=C/C=C1\Sc2ccccc2C1=O)c1ccccc1,-13,-32,11,-2,-4,35,/
COc1ccccc1CN1CC(C(=O)NCc2ccc(SC)cc2)CCC1=O (stereo unspecified),/,/,-1,/,/,/,/
CCNC(=O)CCSc1nc(C)cc(C)n1,0,36,4,1,50*,15,16
O=C(COc1ccc(F)cc1Br)NCc1ccccn1,0,-2,?,0,-1,1,/
Cc1ccc(Cn2c(SCCN3CCCCC3)nc3c2c(=O)[nH]c(=O)n3C)cc1,-1,38,0,0,50*,-3,25
O=C1CCC([N+](=O)[O-])C(c2ccccc2F)N1 (stereo unspecified),/,/,-1,/,/,/,/
Cc1cc(Oc2ccc(=O)[nH]n2)nc(Cl)n1,0,-1,0,1,3,6,/
Cc1ccc(-c2noc(CN3C(C)CCCC3C)n2)cc1 (stereo unspecified),1,-8,9,1,84*,12,-41
C/C(=N/NC(=O)CNc1ccc(Cl)cc1C)c1ccc(C)cc1,-1,2,3,2,0,26,/
Cc1ccc(C)c(/C=N/Nc2nc3ccccc3c(=O)n2O)c1,1,19,0,0,51*,-8,-1
CNC(=O)/C(C#N)=C/c1c(N2CC(C)OC(C)C2)nc2ccccn2c1=O (stereo unspecified),1,121*,?,0,94*,17,11
c1ccc2c(c1)[nH]c1ccccc12,/,/,-3,/,/,/,/
CCc1cc2c(=O)c(-c3nc4ccccc4n3C)c(C)oc2c(CN(CC)CC)c1O,-1,3,-3,0,-1,0,/
COc1ccccc1NC(=O)C1CCN(S(=O)(=O)c2ccc3c(c2)NC(=O)C(C)S3)CC1 (stereo unspecified),/,/,0,/,/,/,/
CC1=C(C(=O)OCC2CCCO2)C(c2cccc(C(F)(F)F)c2)C2=C(CC(c3ccco3)CC2=O)N1 (stereo unspecified),-2,32,5,0,18,3,/
CC1CCCCN1Cc1c(O)ccc2c(=O)c(-c3nc4ccccc4s3)c(N)oc12 (stereo unspecified),4,-2,/,64,-1,8,/
CCOC(=O)c1c(C)n(C)c2ccc(OC(=O)c3ccco3)cc12,-1,0,0,0,-2,-1,/
COc1ccc2ccccc2c1C(O)c1nccn1C (stereo unspecified),1,115*,0,0,55*,1,-2
COc1ccc2cc(OCC(=O)NNC(=O)Nc3ccc(C(C)=O)cc3)ccc2c1,/,/,3,/,/,/,/
CN1CCc2c(sc3c2C(=O)NC(c2cccs2)N3)C1 (stereo unspecified),0,78*,118*,2,62*,6,-6
Cc1c(Nc2nc3ccccc3nc2N2CCN(c3ccccc3)CC2)c(=O)n(-c2ccccc2)n1C,-6,-5,6,0,1,5,/
Cc1ccc(-c2nc(CSCC(=O)N3CCN(c4ccccn4)CC3)c(C)o2)cc1,-9,0,-1,1,2,6,/
CCNC(=O)NC(=O)COC(=O)CCc1nc(=O)c2ccccc2n1C,-1,-5,1,3,0,24,/
CCNC(=S)N(Cc1cc2c(C)ccc(C)c2[nH]c1=O)C1CCCC1,3,28,2,2,60*,20,23
COC(=O)C1=C(CSc2nc3c(cc2C#N)CN(C)CC3)OC(N)=C(C#N)C1c1ccccc1F (stereo unspecified),-4,/,24*,0,58*,-3,55*
CCOC(=O)c1cc2c(=O)n3ccccc3nc2n(Cc2ccco2)c1=NC(=O)c1ccc(OC)cc1OC,0,86*,29*,-2,70*,28,52*
